Test [1] is described as follows: In vitro ability to inhibit the herpes HSV-2 virus. Particulars: Oryctolagus cuniculus. Format: functional, herpes simplex virus.
The species entered for test [2] is Mus musculus. The test can be described thus: Average survival rate of mice infected intravaginally with herpes simplex virus type 2 at daily dosage of 5%(treatment initiated 4-h postinfection and continued for 7 days). Format: functional. In outline: (§1)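 Mice infected intravaginally with HSV-2. Test agent suspended in gum tragacanth and applied intravaginally. Survival recorded.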

For test [3], the species on record is Mus musculus. As to the kind of experiment: Percent survival rate of mice infected intravaginally with herpes simplex virus type 2 at daily dosage of 2.5%(treatment initiated 4-h postinfection and continued for 7 days). Format: functional. In outline:
as §1

For test [4], the species on record is Mus musculus. The test can be described thus: Percent survival rate of mice infected intravaginally with herpes simplex virus type 2 at daily dosage of 10%(treatment initiated 4-h postinfection and continued for 7 days). Format: functional. The method, boiled down: as §1
The species named for test [5] is Mus musculus. As to the kind of experiment: Average survival rate of mice infected intravaginally with herpes simplex virus type 2 with placebo (treatment initiated 4-h postinfection and continued for 7 days).
For test [6], the species on record is Mus musculus. As to the kind of experiment: Average survival rate of mice infected intravaginally with herpes simplex virus type 2 at daily dosage of 10%(treatment initiated 4-h postinfection and continued for 7 days). Format: functional. The method, boiled down:
as §1

For test [7], the species on record is Mus musculus. As to the kind of experiment: Percent survival rate of mice infected intravaginally with herpes simplex virus type 2 at daily dosage of 5%(treatment initiated 4-h postinfection and continued for 7 days). Format: functional. The method, boiled down: as §1
For another test, the species on record is Oryctolagus cuniculus. As to the kind of experiment: In vitro ability to inhibit the herpes HSV-2 virus; Inactive. The following applies: herpes simplex virus. Format: functional, organism-based.

Values after ≈ are worked out from the molar mass of the structure shown. Active and inactive are the calls of the source. The calls are words filed in the database; no cut-off is given here. Some results are limits rather than exact numbers.

For `CCOC(=O)c1ccc(OCCCCCCP(=O)(OCC)OCC)cc1`, the MIC in test [1] was 6 µg/mL (≈ 15.5 µM).

Consider `CCOP(=O)(CCCCCCOc1c(Cl)cccc1Cl)OCC`, for which the MIC in test [1] is 12 µg/mL (≈ 31.3 µM).

In the case of `CCCOP(=O)(CCCCCCOc1ccc(OC)cc1Cl)OCCC`, the MIC in test [1] turned out to be 6 µg/mL (≈ 14.7 µM). The molecule `CCOP(=O)(OCC)C(CCCCOc1ccc(OC)cc1Cl)C(C)=O` (stereo not drawn) displayed an MIC in test [1] of 12 µg/mL (≈ 29.5 µM). On to `CCOP(=O)(OCC)C(CCCCCOc1ccc(OC)cc1Cl)C(C)=O` (stereo not drawn), for which the MIC in test [1] stood at 6 µg/mL (≈ 14.3 µM). Regarding `CCOP(=O)(OCC)C(CCCCCCOc1ccc(OC)cc1Cl)C(C)=O` (stereo not drawn), the MIC in test [1] worked out at 6 µg/mL (≈ 13.8 µM). The same measure, in the same setting: as for `CCOP(=O)(OCC)C(CCCCCCCCOc1ccc(OC)cc1Cl)C(C)=O` (stereo not drawn), the figure is 6 µg/mL (≈ 13 µM). Turning to `CCOC(=O)C(CCCCCCOc1ccc(OC)cc1Cl)P(=O)(OCC)OCC` (stereo not drawn), the Average survival in the test listed under Mus musculus [2] was above 7.3 days; in the test listed under Mus musculus [5] it was above 8.1 days; in the test filed under Mus musculus [6], above 8.7 days. Moreover, the Survival in the test filed under Mus musculus [3] amounted to 10%; in the test filed under Mus musculus [4] it was 20%; in the test listed under Mus musculus [7] it was 10%. This molecule showed an MIC in test [1] of 3 µg/mL (≈ 6.45 µM). As for `CCOP(=O)(OCC)C(CCCCc1ccc(OC)cc1)C(C)=O` (stereo not drawn), in test [1], the MIC came out at 25 µg/mL (≈ 70.1 µM).

Molecule `CCOP(=O)(OCC)C(CCCCCCCOc1ccc(OC)cc1Cl)C(C)=O` (stereo not drawn) had an MIC in test [1] of 6 µg/mL (≈ 13.4 µM). Consider `CCOP(=O)(CCCCCCCCOc1ccc(OC)cc1Cl)OCC`, for which the MIC entry in the test listed under Oryctolagus cuniculus is “inactive”. The same measure, in the same setting: the entry for `CCOP(=O)(CCCCCCCOc1ccc(OC)cc1Cl)OCC` is “inactive”.

The record behind these values is ChEMBL document CHEMBL1122659, “Synthesis of some phosphonates with antiherpetic activity” (1984).
